In BindingDB's records for doi:10.1016/j.bmc.2009.06.008 (University of Leipzig, 2009):

Target: Sonic hedgehog protein (Mus musculus, UniProt Q62226)
Assay: Inhibition of SHH in mouse Shh-Light2 cells after 48 hrs by Gli1 reporter gene assay in presence of SAG
Summary of the method: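 Shh-Light II cells co-treated with the Hh activator SAG and inhibitor for 48 h. Cells washed with PBS and lysed, then firefly and constitutive Renilla luminescence read by dual-luciferase assay. IC50 from firefly/Renilla RLU/s plotted against concentration, Hill-slope non-linear regression. Highest concentration 5000 nM. 2–4 independent experiments, each in technical triplicate.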

Structure (SMILES) | IC50
CN(C)c1ccc(C(=O)Nc2ccc(Cl)c(-c3nc4ccccc4[nH]3)c2)cc1 [N-(3-(1H-Benzo[d]imidazol-2-yl)-4-chlorophenyl)-4-(dimethylamino)benzamide] | 190 nM
O=C(Nc1ccc(Cl)c(-c2nc3ccccc3[nH]2)c1)c1ccc(Cl)cc1 [N-(3-(1H-Benzo[d]imidazol-2-yl)-4-chlorophenyl)-4-chlorobenzamide] | 224 nM
COc1ccccc1C(=O)Nc1ccc(Cl)c(-c2nc3ccccc3[nH]2)c1 [N-(3-(1H-Benzo[d]imidazol-2-yl)-4-chlorophenyl)-2-methoxybenzamide] | 876 nM
O=C(Nc1ccc(Cl)c(-c2nc3ccccc3[nH]2)c1)c1ccc(F)cc1 [N-(3-(1H-Benzo[d]imidazol-2-yl)-4-chlorophenyl)-4-fluorobenzamide] | 251 nM
CCOc1cc(C(=O)Nc2cccc(-c3nc4ccccc4[nH]3)c2)cc(OCC)c1OCC [N-(3-(1H-Benzo[d]imidazol-2-yl)phenyl)-3,4,5-triethoxybenzamide] | 1320 nM
CC1=C2C[C@H]3[C@@H](CC=C4C[C@@H](O)CC[C@@]43C)[C@@H]2CC[C@]12O[C@@H]1C[C@H](C)CN[C@H]1[C@H]2C | 1310 nM

Continued by falling IC50, values first:

IC50 | Structure (SMILES)
185 nM | N#Cc1ccc(C(=O)Nc2ccc(Cl)c(-c3nc4ccccc4[nH]3)c2)cc1 [N-(3-(1H-Benzo[d]imidazol-2-yl)-4-chlorophenyl)-4-cyanobenzamide]
163 nM | O=C(Nc1ccc(Cl)c(-c2nc3ccccc3[nH]2)c1)c1ccccc1 [N-(3-(1H-Benzo[d]imidazol-2-yl)-4-chlorophenyl)-benzamide]
119 nM | O=C(Nc1ccc(Cl)c(-c2nc3ccccc3[nH]2)c1)c1cccc(C(F)(F)F)c1 [N-(3-(1H-Benzo[d]imidazol-2-yl)-4-chlorophenyl)-3-(trifluoromethyl)benzamide]
117 nM | COc1ccc(C(=O)Nc2ccc(Cl)c(-c3nc4ccccc4[nH]3)c2)cc1 [N-(3-(1H-Benzo[d]imidazol-2-yl)-4-chlorophenyl)-4-methoxybenzamide]
97.9 nM | CCOc1cc(C(=O)Nc2ccc(Cl)c(-c3nc4ccccc4[nH]3)c2)cc(OCC)c1OCC [N-(3-(1H-Benzo[d]imidazol-2-yl)-4-chlorophenyl)-3,4,5-triethoxybenzamide]
79.8 nM | COc1cc(C(=O)Nc2ccc(Cl)c(-c3nc4ccccc4[nH]3)c2)cc(OC)c1OC [N-(3-(1H-Benzo[d]imidazol-2-yl)-4-chlorophenyl)-3,4,5-trimethoxybenzamide]
